Results taken from ChEMBL document CHEMBL1142934, “Molecular modeling of the human P2Y2 receptor and design of a selective agonist, 2'-amino-2'-deoxy-2-thiouridine 5'-triphosphate” (J Med Chem, 2007).

Assays:
Assay type in all cases: functional, cell-based
P2Y purinoceptor 2 = P2Y purinoceptor 2 (Homo sapiens, UniProt P41231); assay: Agonist activity at human recombinant P2Y2 receptor expressed in 1321N1 cells assessed as stimulation of phospholipase C
Outline: (§1)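 Human P2Y2, P2Y4 or P2Y6 receptors stably expressed in 1321N1 astrocytoma cells. PLC activation was measured across a concentration range of each nucleotide. Tritiated inositol phosphates formed from a radiolabeled myo-inositol precursor were quantified by a standard ion exchange method. Values are mean ± standard error, N = 3.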

P2Y purinoceptor 6 [1] = molecular target: T1, P2Y purinoceptor 6 (Homo sapiens, UniProt Q15077); assay: Agonist activity at human recombinant P2Y6 receptor expressed in 1321N1 cells assessed as stimulation of phospholipase C
T1 sequence (Q15077 whole entry): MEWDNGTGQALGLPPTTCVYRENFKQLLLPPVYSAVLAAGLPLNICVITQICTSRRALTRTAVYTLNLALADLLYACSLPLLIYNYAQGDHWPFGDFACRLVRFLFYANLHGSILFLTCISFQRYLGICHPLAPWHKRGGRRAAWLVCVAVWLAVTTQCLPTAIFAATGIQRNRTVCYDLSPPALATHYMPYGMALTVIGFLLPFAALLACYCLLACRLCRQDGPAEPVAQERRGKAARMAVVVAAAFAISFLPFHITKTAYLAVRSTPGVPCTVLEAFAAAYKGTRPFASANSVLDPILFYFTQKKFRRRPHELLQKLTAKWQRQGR
Outline: as §1, with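 “method. EC50 was the concentration giving 50% of the maximal effect, fitted with a four-parameter logistic equation.” for “method.”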

P2Y purinoceptor 4 [2] = molecular target: T2, P2Y purinoceptor 4 (Homo sapiens, UniProt P51582); assay: Agonist activity at human recombinant P2Y4 receptor expressed in 1321N1 cells assessed as stimulation of phospholipase C
T2 sequence (P51582 whole entry): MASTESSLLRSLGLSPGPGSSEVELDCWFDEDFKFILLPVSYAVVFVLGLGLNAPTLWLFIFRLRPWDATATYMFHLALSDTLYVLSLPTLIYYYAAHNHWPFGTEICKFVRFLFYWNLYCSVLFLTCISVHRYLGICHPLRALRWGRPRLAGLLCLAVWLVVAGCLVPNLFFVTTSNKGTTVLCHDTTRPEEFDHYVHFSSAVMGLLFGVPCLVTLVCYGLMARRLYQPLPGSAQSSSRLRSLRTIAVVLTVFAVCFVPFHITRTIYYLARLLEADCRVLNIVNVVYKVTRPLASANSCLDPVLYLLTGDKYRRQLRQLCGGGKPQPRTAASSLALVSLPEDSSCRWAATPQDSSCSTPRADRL
Outline: as §1, with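 “method. EC50 was the concentration giving 50% of the maximal effect, fitted with a four-parameter logistic equation.” for “method.”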

P2Y purinoceptor 6 [3] = molecular target: T1, P2Y purinoceptor 6; assay: Agonist activity at human recombinant P2Y6 receptor expressed in 1321N1 cells assessed as intracellular calcium mobilization
P2Y purinoceptor 4 [4] = molecular target: T2, P2Y purinoceptor 4; assay: Antagonistic activity at human recombinant P2Y4 receptor expressed in 1321N1 cells; conditions: filed as antagonist

Sequence of P2Y purinoceptor 2 (P41231 whole entry): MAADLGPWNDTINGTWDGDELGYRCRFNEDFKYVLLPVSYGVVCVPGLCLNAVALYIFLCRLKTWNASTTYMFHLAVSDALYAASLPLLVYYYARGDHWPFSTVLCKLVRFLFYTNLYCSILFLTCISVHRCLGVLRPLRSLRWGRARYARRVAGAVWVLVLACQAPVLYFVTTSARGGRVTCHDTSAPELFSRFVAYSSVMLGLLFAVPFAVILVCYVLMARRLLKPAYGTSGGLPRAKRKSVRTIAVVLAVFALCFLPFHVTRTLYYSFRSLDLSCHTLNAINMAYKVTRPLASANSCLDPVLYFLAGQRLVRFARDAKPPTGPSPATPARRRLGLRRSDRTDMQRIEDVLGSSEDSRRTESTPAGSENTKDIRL

O=c1ccn([C@@H]2O[C@H](COP(=O)(O)OP(=O)(O)OP(=O)(O)S)[C@@H](O)[C@H]2O)c(=O)[nH]1 (some centres not stated)
EC50 (P2Y purinoceptor 2): 240 nM (agonist)

Cc1cn([C@@H]2O[C@H](COP(=O)(O)OP(=O)(O)OP(=O)(O)O)[C@@H](O)[C@H]2O)c(=O)[nH]c1=O [THYMIDINE_TRIPHOSPHATE]
EC50 (P2Y purinoceptor 2): 480 nM (agonist) | EC50 (P2Y purinoceptor 6 [1]): 140 nM (agonist) | EC50 (P2Y purinoceptor 4 [2]): 3900 nM (agonist)

O=c1ccn([C@@H]2O[C@H](COP(=O)(O)OP(=O)(O)OP(=O)(O)OP(=O)(O)OC[C@H]3OC(O)[C@H](O)[C@@H]3O)[C@@H](O)[C@H]2O)c(=O)[nH]1 (some centres not stated)
EC50 (P2Y purinoceptor 2): 1880 nM (agonist)

O=c1ccn([C@@H]2O[C@H](COP(=O)(O)OP(=O)(O)OP(=O)(O)O)[C@@H](O)[C@H]2O)c(=O)[nH]1 [URIDINE TRIPHOSPHATE]
EC50 (P2Y purinoceptor 2): 49 nM (agonist) | EC50 (P2Y purinoceptor 6 [3]): > 10000 nM (agonist) | EC50 (P2Y purinoceptor 4 [2]): 73 nM (agonist)

O=c1[nH]c(=O)n([C@@H]2O[C@H](COP(=O)(O)OP(=O)(O)OP(=O)(O)O)[C@@H](O)[C@H]2O)cc1I
EC50 (P2Y purinoceptor 2): 830 nM (agonist)

CO[C@@H]1[C@H](O)[C@@H](COP(=O)(O)OP(=O)(O)OP(=O)(O)O)O[C@H]1n1ccc(=O)[nH]c1=O
EC50 (P2Y purinoceptor 2): 14300 nM (agonist)

O=c1ccn([C@H]2C[C@H](O)[C@@H](COP(=O)(O)OP(=O)(O)OP(=O)(O)O)O2)c(=O)[nH]1
EC50 (P2Y purinoceptor 2): 1080 nM (agonist)

CC(=O)N[C@@H]1[C@H](O)[C@@H](COP(=O)(O)OP(=O)(O)OP(=O)(O)O)O[C@H]1n1ccc(=O)[nH]c1=S
EC50 (P2Y purinoceptor 2): 6500 nM (agonist)

Nc1ccn([C@H]2C[C@H](O)[C@@H](COP(=O)(O)OP(=O)(O)OP(=O)(O)OP(=O)(O)OC[C@H]3O[C@@H](n4ccc(=O)[nH]c4=O)[C@H](O)[C@@H]3O)O2)c(=O)n1 [DENUFOSOL]
EC50 (P2Y purinoceptor 2): 270 nM (agonist)

O=c1ccn([C@@H]2O[C@H](COP(=O)(O)OP(=O)(O)OP(=O)(O)O)[C@@H](O)[C@H]2O)c(=S)[nH]1
EC50 (P2Y purinoceptor 2): 35 nM (agonist) | EC50 (P2Y purinoceptor 6 [1]): 1500 nM (agonist) | EC50 (P2Y purinoceptor 4 [2]): 350 nM (agonist)

Nc1cn([C@@H]2O[C@H](COP(=O)(O)OP(=O)(O)OP(=O)(O)O)[C@@H](O)[C@H]2O)c(=O)[nH]c1=O
EC50 (P2Y purinoceptor 2): 5600 nM (agonist) | EC50 (P2Y purinoceptor 6 [1]): 333 nM (agonist)

N[C@@H]1[C@H](O)[C@@H](COP(=O)(O)OP(=O)(O)OP(=O)(O)O)O[C@H]1n1ccc(=O)[nH]c1=O
EC50 (P2Y purinoceptor 2): 62 nM (agonist) | EC50 (P2Y purinoceptor 6 [1]): > 100000 nM | EC50 (P2Y purinoceptor 4 [2]): 1200 nM (agonist)

N[C@@H]1[C@H](O)[C@@H](COP(=O)(O)OP(=O)(O)OP(=O)(O)O)O[C@H]1n1ccc(=O)[nH]c1=S
EC50 (P2Y purinoceptor 2): 8 nM (agonist) | EC50 (P2Y purinoceptor 6 [1]): > 10000 nM | EC50 (P2Y purinoceptor 4 [2]): 2400 nM (agonist)

Nc1ncnc2c1ncn2[C@@H]1O[C@H](COP(=O)(O)OP(=O)(O)OP(=O)(O)O)[C@@H](O)[C@H]1O
Activity (P2Y purinoceptor 4 [4]): Antagonist | Kb (P2Y purinoceptor 4 [4]): 708 nM

[N-]=[N+]=Nc1cn([C@@H]2O[C@H](COP(=O)(O)OP(=O)(O)OP(=O)(O)O)[C@@H](O)[C@H]2O)c(=O)[nH]c1=O
EC50 (P2Y purinoceptor 2): 1800 nM (agonist) | EC50 (P2Y purinoceptor 6 [1]): 467 nM (agonist)

O=c1ccn([C@@H]2O[C@H](COP(=O)(O)OP(=O)(O)OP(=O)(O)OP(=O)(O)OC[C@H]3O[C@@H](n4ccc(=O)[nH]c4=O)[C@H](O)[C@@H]3O)[C@@H](O)[C@H]2O)c(=O)[nH]1 [DIQUAFOSOL]
EC50 (P2Y purinoceptor 6 [3]): 20000 nM (agonist)

O=C(N[C@@H]1[C@H](O)[C@@H](COP(=O)(O)OP(=O)(O)OP(=O)(O)O)O[C@H]1n1ccc(=O)[nH]c1=S)C(F)(F)F
EC50 (P2Y purinoceptor 2): 470 nM (agonist) | EC50 (P2Y purinoceptor 4 [2]): 8300 nM (agonist)

O=c1[nH]c(=O)n([C@@H]2O[C@H](COP(=O)(O)OP(=O)(O)OP(=O)(O)O)[C@@H](O)[C@H]2O)cc1Br
EC50 (P2Y purinoceptor 2): 750 nM (agonist)
